Screening results as filed in PubChem BioAssay.
Hits are enriched below; roughly 2% of the tested compounds scored in any of these assays.
UHRF1 binding = blocks human UHRF1 binding to methylated DNA. UHRF1 binding to methylated oligo, TR-FRET. inhibition, % at 4.4 µM. 0.75% of 370,000 active; in the data active means inhibition above about 21%;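 further: UHRF1 SRA domain binding a hemimethylated CpG hairpin DNA probe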
LEDGF integ inh = blocks HIV-1 LEDGF/p75-dependent DNA integration; 0.64% of 370,000 active; TR-FRET IN-LEDGF/p75 DNA integration, Eu/Cy5; inhibition, % at 3.7 µM;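 active means inhibition above the screen-wide mean plus 3 SD, cut at about 13% in these data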;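 further: signal is the Cy5 over europium emission ratio at 671 and 618 nm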
ARFGAP1 inh = inhibits rat ARF GTPase activating protein 1; Q62848; Arfgap1-stimulated ARF1 GTP hydrolysis, GDP FP detection; inhibition, % at 16.5 µM; 0.26% of 360,000 active;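 active means inhibition above a per-plate limit, mean inhibition of low control wells plus 3 SD, cut at about 25% in these data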
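Material – truncated rat Arfgap1 GAP domain · Buffer or medium – HEPES-based buffer, pH 7.5 · Reagent – human ARF1(Δ1-17)-GTP substrate · Dosing – 16.5 µM single point, 1.26% DMSO · Schedule – GTP hydrolysis reaction 2 h at 25 °C · Technique – GDP detection by fluorescence polarization · Benchmarks – No-Arfgap1 wells (100%) versus DMSO full-reaction wells (0%) · Repeats – single replicate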
ASAP1 inh = ASAP1 ArfGAP inhibition; AID 624377; 0.19% of 360,000 active; ASAP1-stimulated ARF1 GTP hydrolysis, GDP FP detection; inhibition, % at 16.5 µM; in the data active means inhibition above about 25%
MBD2 DNA inh = inhibitors of human MBD2 binding to methylated oligonucleotide; Q9UBB5; TR-FRET; inhibition, % at 4.4 µM; 0.31% of 370,000 active; in the data active means inhibition above about 13%
TCR CD3 inh = human TCR-CD3 binding inhibition | TAMRA-labeled TCR probe fluorescence, biochemical | 0.37% of 360,000 active | inhibition, % at 9.4 µM | AID 651800; in the data active means inhibition above about 19%;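 further: recombinant mutant TCR 2C K166C tagged with TAMRA read by polarization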
ARFGAP1 inh conf = confirmation of rat ARFGAP1 inhibitors; inhibition, % at 16.5 µM; ARFGAP1-stimulated ARF1 GTP hydrolysis, GDP tracer FP; AID 651608; 30% of 890 active; shares compounds with ARFGAP1 inh;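 active means average inhibition over triplicates above the hit cutoff set in the earlier primary screen, cut at about 25% in these data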
Large screens that a line does not name were inactive (follow-up assays come after a bar, where shown).

COc1ccc(/C=C2\Oc3cc(OCC(=O)N4CCC[C@H]4C(=O)O)ccc3C2=O)c(OC)c1OC	ARFGAP1 inh 26 | ARFGAP1 inh conf inactive
C=C(C)CCC1(C)NC(=O)N(c2ccccc2)N1 (configuration not stated)	none
Cc1cc(C)c(NC(=O)CSc2nc3ccc(NC(=O)CSc4nnnn4Cc4ccccc4)cc3s2)c(C)c1	ARFGAP1 inh 25 | ARFGAP1 inh conf inactive
Cc1cc(S(=O)(=O)Nc2cccnc2)c(C)s1	ARFGAP1 inh 25 | ARFGAP1 inh conf inactive
O=C(OCc1cn([C@H]2CN(C(=O)c3cccs3)[C@@H](c3ccc(Cl)cc3)C[C@@H]2O)nn1)c1ccccc1	none
CC(=O)Nc1ccc(-c2csc(NC(=O)Cc3cccc(F)c3)n2)cc1	ARFGAP1 inh 31 | ARFGAP1 inh conf inactive
COc1cccc(-c2cnc3c(NC(C)=O)cc(-c4cccc(C(=O)NCCN(C)C)c4)cn23)c1	ARFGAP1 inh 44 | ARFGAP1 inh conf inactive
CS(=O)(=O)Nc1cccc(C2=NN(S(=O)(=O)c3ccccc3)C(c3ccco3)C2)c1 (configuration not stated)	ARFGAP1 inh 32 | ARFGAP1 inh conf inactive
COc1ccccc1C(=O)NCCC(=O)Nc1ccc(S(=O)(=O)N2CCCC(C)C2)cc1 (configuration not stated)	ARFGAP1 inh 28 | ARFGAP1 inh conf inactive
Cc1nn(-c2ccc(Cl)c(Cl)c2)c(C)c1C(=O)O	none
C=CCn1cccc(C(=O)Nc2ccc(C)c(C)c2)c1=O	none
Cc1cc(-c2cc(NC=O)c3ncc(-c4cccc(C(=O)NCCN(C)C)c4)n3c2)cc(C)c1O	ARFGAP1 inh 27 | ARFGAP1 inh conf 58
COc1ccccc1-c1oc2ccccc2c1-c1ccc2cc[nH]c2c1	ARFGAP1 inh 26 | ARFGAP1 inh conf inactive
Clc1cccc(CNc2nc(-c3cccnc3)nc3ccccc23)c1	ARFGAP1 inh 32 | ARFGAP1 inh conf 27
COc1ccc(O)c(-c2cc(-c3ccccc3Cl)[nH]n2)c1	ARFGAP1 inh 30 | ARFGAP1 inh conf inactive
O=[N+]([O-])c1cccc(-n2cc3ccc([N+](=O)[O-])cc3n2)c1	ARFGAP1 inh 40 | ARFGAP1 inh conf 45
Cc1ccc(NC(=S)NNC(=O)c2cnccn2)cc1	none (no result: ARFGAP1 inh, ASAP1 inh, TCR CD3 inh)
CCNC(=O)C1(C)CCCN(C(=O)c2oc3ccccc3c2C)C1 (configuration not stated)	none
O=C(NC(=S)Nc1cccc(O)c1)C1CCCCC1	none
Cn1c(=O)c2c(SCC(=O)N3CCCCC3)nc(-c3ccccc3F)nc2n(C)c1=O	none
C=C(C)C(=O)OCC(O)COc1ccc(C(C)(C)c2ccc(OCC(O)COC(=O)C(=C)C)cc2)cc1 (configuration not stated)	ARFGAP1 inh 32 | ARFGAP1 inh conf inactive
COc1cc(OC)c(C(=O)O/N=C(\N)c2ccc(C)cc2)cc1OC	none
COC(=O)CN(Cc1cn(Cc2ccccc2)nn1)S(=O)(=O)c1ccccc1Br	none (no result: ARFGAP1 inh, ASAP1 inh, TCR CD3 inh)
Cn1c(C(=O)NCC2CCCO2)cc2c(=O)[nH]c3ccccc3c21 (configuration not stated)	ARFGAP1 inh 25 | ARFGAP1 inh conf inactive
O=S(=O)(c1ccccc1Br)N(Cc1cn(Cc2ccccc2)nn1)C1CC1	none (no result: ARFGAP1 inh, ASAP1 inh, TCR CD3 inh)
C/C(=N\N=C(/N)SC1CC(=O)N(c2ccc(Br)cc2)C1=O)c1cccs1 (configuration not stated)	ARFGAP1 inh 27 | ARFGAP1 inh conf inactive
C=CCOc1ccccc1CN1CCC(Cc2ccccc2)CC1	none
Cn1c(=O)c2c(-c3ccccc3F)c3c(nc2n(C)c1=O)-c1ccccc1C3O (configuration not stated)	ARFGAP1 inh 25 | ARFGAP1 inh conf inactive
O=C(/C=C/c1ccco1)N1CCc2ccccc21	none
CC1(C(=O)NS(=O)(=O)c2cccs2)CCN1C(=O)CC1CC1 (configuration not stated)	none
Cc1ccc2nc(-c3ccc(SCC(=O)Nc4nc(C)cs4)nc3)[nH]c2c1	ARFGAP1 inh 25 | ARFGAP1 inh conf 33
Cc1ccc(S(=O)(=O)NC(=O)C2(C)CCN2C(=O)Cc2cccs2)nc1 (configuration not stated)	none
C(#Cc1ccccc1)C[N+]1(CC#Cc2ccccc2)CCCC1	none
CC(=O)CN1Cc2ccccc2/C1=N\C(=O)Nc1ccccc1	none
Cc1ccc(NC(=O)Cn2ccc([N+](=O)[O-])n2)cc1C	none
O=C(COC(=O)c1ccc(O)cc1)Nc1cc(S(=O)(=O)N2CCCCCC2)ccc1Cl	ARFGAP1 inh 26 | ARFGAP1 inh conf inactive
CN(C)Cc1ncccc1Oc1nc2cc(-c3cccc(Cl)c3)sc2c(=O)n1C	none
O=C(Cc1cccs1)Nc1cccc(-c2nc3cc4ccccc4cc3[nH]2)c1	ARFGAP1 inh 25 | ARFGAP1 inh conf 25
CN(c1cccnc1)c1ccc(NC(=O)Cc2c[nH]c3ccccc23)cc1-c1ccc(F)c(F)c1	ARFGAP1 inh 25 | ARFGAP1 inh conf inactive
COc1cccc(C(=O)NNC2OC(CO)C(O)C2O)c1 (configuration not stated)	ARFGAP1 inh 42 | ARFGAP1 inh conf inactive
O=C(CSc1ccc(-c2cccs2)nn1)Nc1ccccc1	none
NC1=NC[C@H](Cc2ccccc2)N1CCc1cc(C(F)(F)F)cc(C(F)(F)F)c1	ARFGAP1 inh 25 | ARFGAP1 inh conf inactive
O=C(NC(=S)Nc1ccc2c(c1)OCCO2)c1ccccc1	ARFGAP1 inh 25 | ARFGAP1 inh conf inactive
Cc1ccc(-c2csc(N(CCCN(C)C)C(=O)c3ccco3)n2)cc1	none
COc1cc2c(cc1OC)C(c1ccc(Br)cc1)NC(=O)C2 (configuration not stated)	none
CC(C)C[C@H](NC(C)(C)C(=O)NC1CCCCC1)C(=O)NCCc1c[nH]c2ccccc12	none (no result: ARFGAP1 inh, ASAP1 inh, TCR CD3 inh)
CC(C)C[C@H]1CN(CCCC[C@H]2CNC(=O)C(=O)N2Cc2ccccc2)C(=O)C(=O)N1CC1CCCCC1	none
CCOC(=O)CN1Cc2cccc(C(=O)O)c2C1=O	ARFGAP1 inh 25 | ARFGAP1 inh conf inactive
CCCCCn1cnc2c(sc3nc4c(cc32)CSC(C)(C)C4)c1=O	none
